According to ChEMBL document CHEMBL1129495, “Highly selective bradykinin agonists and antagonists with replacement of proline residues by N-methyl-D- and L-phenylalanine” (J Med Chem, 1996):
Square brackets hold non-standard residues; d marks the D form. Peptide text beside a SMILES is read from it.

How the values were obtained:
Cavia porcellus [1] = species on record: Cavia porcellus; test: (§1) Antagonistic activity was evaluated in Guinea pig ileum assay.; format: functional; design: scale not given: the % may be the effect or the level left
Procedure, shortened: (§2)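 Guinea pig terminal ileum in Tyrode at 37 °C under 0.5 g tension, isotonic recording. Analog added 5 min before a cumulative BK dose–response curve (maximum at 0.3 µM BK). pA2 is the negative log of the antagonist concentration that reduces the effect of a double BK dose to that of a single dose. Means of 3–7 determinations.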

[2] = Inhibitory activity against low affinity binding site of Bradykinin receptor in guinea pig ileum; format: tissue-based; conditions: Cavia porcellus
Procedure, shortened: (§3)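 Fresh rat myometrial or guinea pig ileum membranes (0.3–0.5 mg protein) incubated 30 min at 4 °C with 0.05 nM [3H]BK and increasing peptide concentrations. Buffer: 25 mM TES pH 6.8, 1 µM captopril, 1 mM DTE, bacitracin, BSA. Samples filtered on PEI-treated GF/C and counted. High- and low-affinity IC50s from Tobler–Engel analysis; duplicates.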

Rattus norvegicus [3] = species on record: Rattus norvegicus; test: Agonistic activity was evaluated in Estrus Rat Uterus Assay; format: functional
Procedure, shortened: (§4)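 Uteri from female Wistar rats (180–200 g) given diethylstilbestrol 100 µg/kg sc 16 h before use. Distal horns held in de Jalon solution at 28 °C under 0.5 g resting tension, with isotonic contractions recorded. BK was dosed every 4 min and left in the bath 45 s. Agonist activity by Schild 4-point method, expressed as percent of BK activity.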

Cavia porcellus [4] = species on record: Cavia porcellus; test: Antagonistic activity was evaluated in Guinea pig lung strip assay.; format: functional; design: scale not given: the % may be the effect or the level left
Procedure, shortened: (§5)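 Lower-lobe lung strips (2–3 mm) from guinea pigs (400–600 g) in Krebs–Henseleit at 37 °C under 1 g load, with isometric tension recorded. After 1 h equilibration, peptide was given 5 min before an ED50 dose of BK. Cumulative BK curves covered 0.01–10 µM. pA2 by the van Rossum method.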

[5] = Inhibitory activity against high affinity binding site of Bradykinin receptor in guinea pig ileum was reported.; format: tissue-based; conditions: Cavia porcellus; procedure, shortened: as §3
[6] = Inhibitory activity against low affinity binding site of Bradykinin receptor in rat uterus membrane was reported.; format: cell membranes; procedure, shortened: as §3
[7] = Inhibitory activity against low binding affinity binding site of Bradykinin receptor in guinea pig ileum was reported.; format: tissue-based, Cavia porcellus; procedure, shortened: as §3
[8] = Inhibitory activity against high binding affinity binding site of Bradykinin receptor in rat uterus membrane was reported.; format: cell membranes; procedure, shortened: as §3
[9] = Inhibitory activity against low binding affinity binding site of Bradykinin receptor in rat uterus membrane was reported.; format: cell membranes; procedure, shortened: as §3
[10] = Selectivity for rat uterus is expressed as the ratio RUT/GPI; format: functional
Procedure, shortened: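 Ratio of agonist activity (percent of BK) in estrus rat uterus to that in guinea pig ileum, both from isotonic contraction assays using the Schild 4-point method.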

[11] = Inhibitory activity against high affinity binding site of Bradykinin receptor in rat uterus membrane was reported.; format: cell membranes; procedure, shortened: as §3
Cavia porcellus [12] = species on record: Cavia porcellus; test: Antagonistic activity expressed as pA2 in Guinea pig lung strip assay.; format: functional; conditions: read-out: pA2 (converted); procedure, shortened: as §5
Cavia porcellus [13] = species on record: Cavia porcellus; test: as §1; format: functional, organism-based; conditions: read-out: pA2 (converted); procedure, shortened: as §2
Rattus norvegicus [14] = species on record: Rattus norvegicus; test: Compound was tested for agonist activity for contraction of rat uterus, the negative logarithm of ED50 (pD2) was estimated.
Rattus norvegicus [15] = species on record: Rattus norvegicus; test: Agonistic activity against selectivity for smooth muscle contraction in rat uterus.; format: functional, Muscle tissue; procedure, shortened: as §4
Cavia porcellus [16] = species on record: Cavia porcellus; test: Agonistic activity against selectivity for smooth muscle contraction in guinea pig ileum.; format: functional, Muscle tissue
Procedure, shortened: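 Isolated terminal ileum (1.5 cm) from guinea pigs fasted 16 h, in Tyrode at 37 °C. Isotonic contractions recorded under 0.5 g resting tension. Agonist activity measured by Schild 4-point method against BK doses of 1 and 2 nM, expressed as percent of BK activity.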

Cavia porcellus [17] = species on record: Cavia porcellus; test: Compound was tested for agonist activity for contraction of guinea pig ileum; the negative logarithm of ED50 (pD2) was estimated.

| IC50 [2] [nM] | IC50 [5] [nM] | IC50 [6] [nM] | IC50 [7] [nM] | IC50 [8] [nM] | IC50 [9] [nM] | IC50 [11] [nM] | Compound | Activity (Cavia porcellus [1]) [%] | Activity (Rattus norvegicus [3]) [%] | Activity (Cavia porcellus [4]) [%] | Ratio [10] | Kb (Cavia porcellus [12]) [nM] | Kb (Cavia porcellus [13]) [nM] | pD2 (Rattus norvegicus [14]) | Activity (Rattus norvegicus [15]) [%] | Activity (Cavia porcellus [16]) [%] | pD2 (Cavia porcellus [17]) |
| --- | --- | --- | --- | --- | --- | --- | --- | --- | --- | --- | --- | --- | --- | --- | --- | --- | --- |
| 3780 | 57 | 100 |  |  |  |  | CN(C(=O)[C@@H](N)CCCN=C(N)N)[C@H](Cc1ccccc1)C(=O)N1CCC[C@H]1C(=O)NCC(=O)N[C@@H](Cc1ccccc1)C(=O)N[C@@H](CO)C(=O)N1CCC[C@H]1C(=O)N[C@@H](Cc1ccccc1)C(=O)N[C@@H](CCCN=C(N)N)C(=O)O | 0.15 | 0.15 | 0.05 |  |  |  |  |  |  |  |
|  |  |  | 29 | 0.49 | 65 |  | CN(C(=O)[C@H](CO)NC(=O)[C@H](Cc1cccs1)NC(=O)CNC(=O)[C@@H]1CC(O)CN1C(=O)[C@@H]1CCCN1C(=O)[C@@H](N)CCCN=C(N)N)[C@H](Cc1ccccc1)C(=O)N[C@@H](Cc1ccccc1)C(=O)N[C@@H](CCCN=C(N)N)C(=O)O (some centres undefined) | 0.02 | 89 | 0.04 | 4000 |  |  |  |  |  |  |
| 132 | 1 | 4.8 |  |  |  | 0.11 | CN(C(=O)[C@H](CO)NC(=O)[C@H](Cc1ccccc1)NC(=O)CNC(=O)[C@@H]1CCCN1C(=O)[C@@H]1CCCN1C(=O)[C@@H](N)CCCN=C(N)N)[C@H](Cc1ccccc1)C(=O)N[C@@H](Cc1ccccc1)C(=O)N[C@@H](CCCN=C(N)N)C(=O)O | 0.04 | 136 | 1.4 | 300 |  |  |  |  |  |  |
| 8000 | 2.6 | 375 |  |  |  | 0.2 | CN(C(=O)[C@@H]1CCCN1C(=O)[C@@H](N)CCCN=C(N)N)[C@@H](Cc1ccccc1)C(=O)NCC(=O)N[C@@H](Cc1ccccc1)C(=O)N[C@@H](CO)C(=O)N1CCC[C@H]1C(=O)N[C@@H](Cc1ccccc1)C(=O)N[C@@H](CCCN=C(N)N)C(=O)O | 0.05 | 0.03 | 0.03 |  |  |  |  |  |  |  |
| 25 | 1 | 232 |  |  |  | 3.5 | CN(C(=O)[C@@H](N)CCCN=C(N)N)[C@@H](Cc1ccccc1)C(=O)N1CCC[C@H]1C(=O)NCC(=O)N[C@@H](Cc1ccccc1)C(=O)N[C@@H](CO)C(=O)N1CCC[C@H]1C(=O)N[C@@H](Cc1ccccc1)C(=O)N[C@@H](CCCN=C(N)N)C(=O)O | 4 | 35 | 1.4 |  | 2570 |  |  |  |  |  |
|  |  |  | 14 | 6.6 | 3.5 |  | NC(N)=NCCC[C@H](NC(=O)[C@H](Cc1ccccc1)NC(=O)[C@@H](Cc1ccccc1)NC(=O)[C@H](CO)NC(=O)[C@H](Cc1ccccc1)NC(=O)CNC(=O)[C@@H]1CCCN1C(=O)[C@@H]1CCCN1C(=O)[C@@H](N)CCCN=C(N)N)C(=O)O (H-RPPGFS[dF]FR-OH) |  | 1.7 | 0.9 |  |  | 2750 |  |  |  |  |
| 1.75 | 0.01 | 1 |  |  |  | 0.01 | H-RPPGFSPFR-OH [BRADYKININ] | 100 | 100 | 100 | 1 |  |  | 7.9 | 100 | 100 | 7.4 |
